Experimental findings from ChEMBL document CHEMBL1129978, “Effect of structural modification of enol-carboxamide-type nonsteroidal antiinflammatory drugs on COX-2/COX-1 selectivity” (J Med Chem, 1997) are described below.

The target of experiment [1] is T1, Prostaglandin G/H synthase 1 (Homo sapiens, UniProt P23219). Nature of the experiment: Inhibition of human Prostaglandin G/H synthase 1 at 10 ug/mL expressed as mean percent inhibition of control PGE-2 production. The gist of the method:
(§1)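 Human COX-1 and COX-2 genes expressed in a baculovirus system; microsomes prepared from High Five insect cells and used as the enzyme source. Activity read as PGE2 production. Each dose run in duplicate wells within each experiment, and values given as mean percent inhibition of control PGE2.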

Experiment [2] addresses T1, Prostaglandin G/H synthase 1. Nature of the experiment: Inhibition of human Prostaglandin G/H synthase 1 at 0.1 ug/mL expressed as mean percent inhibition of control PGE-2 production. Summed up: as §1
The target is the same in experiment [3]. Nature of the experiment: Inhibition of human Prostaglandin G/H synthase 1 at 1 ug/mL expressed as mean percent inhibition of control PGE-2 production. Summed up: as §1

Structures are written as SMILES.

T1 sequence (P23219 whole entry): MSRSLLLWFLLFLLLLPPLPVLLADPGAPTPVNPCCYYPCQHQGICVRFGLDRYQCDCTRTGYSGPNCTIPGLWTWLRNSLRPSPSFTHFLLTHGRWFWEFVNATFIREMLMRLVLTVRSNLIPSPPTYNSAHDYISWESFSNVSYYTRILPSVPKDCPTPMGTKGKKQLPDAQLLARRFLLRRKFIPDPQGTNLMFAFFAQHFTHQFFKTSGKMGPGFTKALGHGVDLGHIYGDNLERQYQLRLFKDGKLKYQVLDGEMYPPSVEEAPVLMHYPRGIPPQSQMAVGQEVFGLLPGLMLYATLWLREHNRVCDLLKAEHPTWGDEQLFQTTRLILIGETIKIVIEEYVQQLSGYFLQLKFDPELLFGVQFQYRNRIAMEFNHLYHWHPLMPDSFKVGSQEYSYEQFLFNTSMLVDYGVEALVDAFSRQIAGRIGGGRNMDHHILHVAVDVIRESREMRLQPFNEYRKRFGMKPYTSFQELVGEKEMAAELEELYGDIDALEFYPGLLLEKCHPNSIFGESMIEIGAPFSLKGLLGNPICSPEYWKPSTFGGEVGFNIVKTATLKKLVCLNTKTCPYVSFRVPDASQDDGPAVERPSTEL

For the compound `CN1C(O)=C(C(=O)Nc2ccc(Br)cc2)c2ccc(Cl)cc2S1(=O)=O`, the inhibition stood at 100% in experiment [1], 27% in experiment [2] and 89% in experiment [3].

As for `O=C(Nc1cccc(Cl)c1)C1=C(O)c2ccccc2SC1`, the values for the inhibition in experiment [1], in experiment [2] and in experiment [3] were 83%, 19% and 75%, respectively.

Regarding `O=C(Nc1cccc(Cl)c1)C1=C(O)c2ccccc2[S+]([O-])C1` (stereo unspecified), the inhibition in experiment [1] is 38%; in experiment [2], -2%; in experiment [3] it was -2%.

As to `CN1C(O)=C(C(=O)Nc2ccccc2Cl)c2cc(Cl)c(Cl)cc2S1(=O)=O`, the inhibition in experiment [1] is 100%; in experiment [2] it was 28%; in experiment [3], 97%.

Regarding `CN1C(O)=C(C(=O)Nc2nccs2)c2c(ccc3ccccc23)S1(=O)=O`, the figures for the inhibition in experiment [1], in experiment [2] and in experiment [3] were 93%, 24% and 57%, respectively.

As for `CN1C(O)=C(C(=O)Nc2ccc(Cl)cc2Cl)c2sc(Cl)cc2S1(=O)=O`, the inhibition in experiment [1] was found to be 91%; in experiment [2], 32%; in experiment [3], 57%.

Regarding `CN1C(C(=O)Nc2ccc(Cl)cc2)=C(O)c2ccc3ccccc3c2S1(=O)=O`, the inhibition in experiment [1] came to 38%; in experiment [2] it was 15%; in experiment [3], 34%.

`CN1C(C(=O)Nc2ccccn2)=C(O)c2cc(Cl)ccc2S1(=O)=O`: the values for the inhibition in experiment [1], in experiment [2] and in experiment [3] were 43%, 3% and 14%, respectively.

Regarding `COc1ccc2c(c1)S(=O)(=O)N(C)C(C(=O)Nc1ncc(C)s1)=C2O`, the inhibition in experiment [1] is 50%; in experiment [2], 6%; in experiment [3], 16%.

Take `CCn1c2c(c3ccccc31)S(=O)(=O)N(C)C(C(=O)Nc1ccccc1)=C2O`: the inhibition in experiment [1] was 5%; in experiment [2], -9%; in experiment [3], 0%.

Regarding `Cc1cnc(NC(=O)C2=C(O)c3ccccc3SC2)s1`, the inhibition was 35% in experiment [1], 16% in experiment [2] and 29% in experiment [3].

Turning to `Cc1cnc(NC(=O)C2=C(O)N(C)S(=O)(=O)c3ccccc32)s1`, the inhibition in experiment [1] was determined as 66%; in experiment [2], 3%; in experiment [3], 18%.

As for `Cc1cnc(NC(=O)C2=C(O)c3cc(C)sc3S(=O)(=O)N2C)s1`, the inhibition in experiment [1] was 14%; in experiment [2], 9%; in experiment [3], 6%.

As for `O=C(Nc1cccc(Cl)c1)C1=C(O)c2cc(Cl)ccc2S(=O)(=O)C1`, the inhibition in experiment [1] was 94%; in experiment [2], -10%; in experiment [3], 64%.

For the compound `O=C(Nc1ccccn1)C1=C(O)c2ccccc2SC1`, the inhibition in experiment [1] is 83%; in experiment [2], -1%; in experiment [3] it was 34%.

With `COc1ccc2c(c1)S(=O)(=O)N(C)C(C(=O)Nc1ccccn1)=C2O`, the inhibition in experiment [1] is 44%; in experiment [2], -2%; in experiment [3], 9%.

Regarding `CN1C(C(=O)Nc2ccccc2)=C(O)c2ccc3ccccc3c2S1(=O)=O`, the figures for the inhibition in experiment [1], in experiment [2] and in experiment [3] were 88%, 4% and 64%, respectively.

On to `CN1C(C(=O)Nc2nccs2)=C(O)c2sc3cc(Cl)ccc3c2S1(=O)=O`, for which the inhibition in experiment [1] worked out at 100%; in experiment [2] it was 99%; in experiment [3] it was 100%.

`CN1C(O)=C(C(=O)Nc2ccc(Br)cc2)c2cc(Cl)ccc2S1(=O)=O`: the inhibition is 97% in experiment [1], 33% in experiment [2] and 97% in experiment [3].

Consider `CN1C(O)=C(C(=O)Nc2ccc(Cl)cc2)c2cc3ccccc3cc2S1(=O)=O`, for which the inhibition in experiment [1] was determined as 100%; in experiment [2], 57%; in experiment [3], 100%.

Regarding `Cc1cnc(NC(=O)C2=C(O)c3cc(Cl)ccc3S(=O)(=O)N2C)s1`, the inhibition in experiment [1] worked out at 62%; in experiment [2] it was 11%; in experiment [3] it was 26%.

With `O=C(Nc1ccc(Cl)cc1Cl)C1=C(O)N(Cc2ccccc2)S(=O)(=O)c2ccc(Cl)cc21`, the inhibition in experiment [1] was determined as 100%; in experiment [2], 4%; in experiment [3], 54%.

As to `Cn1c(C(=O)Nc2nccs2)c(O)c2ccccc2c1=O`, the inhibition in experiment [1] stood at 37%; in experiment [2], 2%; in experiment [3] it was 11%.

Take `Cc1cc2c(s1)C(C(=O)Nc1ccc(Cl)cc1)=C(O)N(C)S2(=O)=O`: the inhibition in experiment [1] amounted to 98%; in experiment [2], 40%; in experiment [3], 80%.

As for `Cc1ccc2c(c1)C(O)=C(C(=O)Nc1ccccc1)N(C)S2(=O)=O`, the inhibition in experiment [1] is -1%; in experiment [2], -1%; in experiment [3], -8%.

Regarding `CC1Sc2ccc(Cl)cc2C(O)=C1C(=O)Nc1cccc(Cl)c1` (stereo unspecified), the inhibition in experiment [1] stood at 12%; in experiment [2], 15%; in experiment [3], 10%.

As for `Cc1cnc(NC(=O)C2=C(O)c3cc(Cl)ccc3SC2)s1`, the inhibition came to 18% in experiment [1], 11% in experiment [2] and 21% in experiment [3].

`CCN1C(C(=O)Nc2ncc(C)s2)=C(O)c2ccccc2S1(=O)=O`: the results for the inhibition in experiment [1], in experiment [2] and in experiment [3] were 27%, -2% and -6%, respectively.

In the case of `CC1Sc2ccc(Cl)cc2C(O)=C1C(=O)Nc1ccccn1` (stereo unspecified), the inhibition in experiment [1] came out at 30%; in experiment [2], 14%; in experiment [3], 25%.

Regarding `Cc1ccc2c(c1)S(=O)(=O)N(C)C(C(=O)Nc1ncc(C)s1)=C2O`, the inhibition in experiment [1] is 69%; in experiment [2], 8%; in experiment [3], 31%.

Turning to `CN1C(O)=C(C(=O)Nc2nccs2)c2cc3ccccc3cc2S1(=O)=O`, the inhibition in experiment [1] was 64%; in experiment [2] it was -3%; in experiment [3], 11%.

For `CN1C(C(=O)Nc2ccccn2)=C(O)c2cc(F)ccc2S1(=O)=O`, the inhibition in experiment [1] was 27%; in experiment [2], 0%; in experiment [3], 11%.

For the compound `CN1C(C(=O)Nc2ccccc2)=C(O)c2ccccc2S1(=O)=O`, the inhibition in experiment [1] is 26%; in experiment [2], -8%; in experiment [3], 16%.

In the case of `O=C(Nc1ccc(Cl)cc1Cl)C1=C(O)N(C2CC2)S(=O)(=O)c2ccc(Cl)cc21`, the figures for the inhibition in experiment [1], in experiment [2] and in experiment [3] were 100%, 24% and 65%, respectively.

With `Cc1nc(NC(=O)C2=C(O)c3ccccc3S(=O)(=O)N2C)sc1C`, the results for the inhibition in experiment [1], in experiment [2] and in experiment [3] were 66%, 1% and 22%, respectively.

For `CN1C(=O)/C(=C(/O)Nc2ccccc2)c2cc(Cl)ccc2C1=O`, the inhibition in experiment [1] came out at 78%; in experiment [2], 13%; in experiment [3], 42%.

Consider `Cc1cnc(N/C(O)=C2\C(=O)N(Cc3ccccc3)C(=O)c3ccc(Cl)cc32)s1`, for which the inhibition in experiment [1] stood at 83%; in experiment [2], 8%; in experiment [3], 35%.

For the compound `CCN1C(O)=C(C(=O)Nc2ccc(Cl)cc2Cl)c2cc(Cl)ccc2S1(=O)=O`, the inhibition in experiment [1] came to 99%; in experiment [2], 36%; in experiment [3], 85%.

Consider `Cc1cnc(NC(=O)C2=C(O)N(C)S(=O)(=O)c3cc(Cl)ccc32)s1`, for which the inhibition is 94% in experiment [1], 10% in experiment [2] and 66% in experiment [3].

Take `Cc1cnc(NC(=O)C2=C(O)c3ccccc3S(=O)(=O)N2Cc2ccccc2)s1`: the inhibition in experiment [1] was found to be 42%; in experiment [2], 3%; in experiment [3], 10%.

For the compound `Cc1cnc(NC(=O)C2=C(O)c3cc(Cl)ccc3SC2C)s1` (stereo unspecified), the results for the inhibition in experiment [1], in experiment [2] and in experiment [3] were 30%, 12% and 20%, respectively.

`Cc1cnc(NC(=O)C2=C(O)c3ccc4ccccc4c3S(=O)(=O)N2C)s1`: the inhibition in experiment [1] came out at 100%; in experiment [2] it was 80%; in experiment [3], 100%.

Consider `CN1C(C(=O)Nc2ccccc2)=C(O)c2cc(Cl)ccc2S1(=O)=O`, for which the inhibition was 17% in experiment [1], 15% in experiment [2] and 16% in experiment [3].

Turning to `COc1ccc2c(c1)c1c(n2C)C(O)=C(C(=O)Nc2ccccn2)N(C)S1(=O)=O`, the inhibition in experiment [1] was determined as 88%; in experiment [2] it was 1%; in experiment [3] it was 35%.

Regarding `CN1C(C(=O)Nc2ccccn2)=C(O)c2ccc(F)cc2S1(=O)=O`, the inhibition turned out to be 74% in experiment [1], 3% in experiment [2] and 26% in experiment [3].

As to `CN1C(O)=C(C(=O)Nc2ccccc2Cl)c2cc(F)ccc2S1(=O)=O`, the inhibition amounted to 100% in experiment [1], 32% in experiment [2] and 96% in experiment [3].

For `Cc1ccc2c(c1)S(=O)(=O)N(C)C(C(=O)Nc1ccccc1)=C2O`, the inhibition was 28% in experiment [1], 2% in experiment [2] and 28% in experiment [3].

`CN1C(C(=O)Nc2nc3ccccc3s2)=C(O)c2ccccc2S1(=O)=O`: the results for the inhibition in experiment [1], in experiment [2] and in experiment [3] were 95%, 13% and 49%, respectively.

For `CN1C(C(=O)c2c[nH]c3ccccc23)=C(O)c2ccccc2S1(=O)=O`, the inhibition in experiment [1] came to 24%; in experiment [2], 13%; in experiment [3], 3%.

For `CN1C(C(=O)Nc2ccccn2)=C(O)c2ccccc2S1(=O)=O`, the results for the inhibition in experiment [1], in experiment [2] and in experiment [3] were 35%, -7% and 10%, respectively.

`O=C(Nc1ccccn1)C1=C(O)c2cc(Cl)ccc2SC1`: the results for the inhibition in experiment [1], in experiment [2] and in experiment [3] were 92%, 27% and 58%, respectively.

Turning to `CN1C(C(=O)Nc2ccc(Cl)cc2)=C(O)c2cc(Cl)ccc2S1(=O)=O`, the inhibition stood at 18% in experiment [1], 6% in experiment [2] and 23% in experiment [3].

Usually inhibition stands for the drop in the measured response relative to a control, in per cent.
